A short description of series [1]: Displacement of [3H] ifenprodil from GluN2B/GluN1a (unknown origin) expressed in mouse L(tk-) cell membranes incubated for 120 mins by scintillation counting method. The arrangement: species or system Homo sapiens. In a few lines:
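Membranes from mouse L(tk-) cells co-transfected with dexamethasone-inducible GluN1a/GluN2B (1:5), induced 24 h with 4 μM dexamethasone plus 4 μM ketamine.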
(In general: In a radioligand displacement assay an active substance lowers the binding of a labelled ligand.)

For series [2], the target named is Sigma non-opioid intracellular receptor 1 (Cavia porcellus, UniProt Q60492). The format is cell membranes.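 Further: radioligand displacement of [3H]-(+)-pentazocine from guinea pig brain cortex membranes, 120 min incubation, bound radioactivity read by scintillation counting.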
Sequence of Sigma non-opioid intracellular receptor 1 (Q60492 whole entry): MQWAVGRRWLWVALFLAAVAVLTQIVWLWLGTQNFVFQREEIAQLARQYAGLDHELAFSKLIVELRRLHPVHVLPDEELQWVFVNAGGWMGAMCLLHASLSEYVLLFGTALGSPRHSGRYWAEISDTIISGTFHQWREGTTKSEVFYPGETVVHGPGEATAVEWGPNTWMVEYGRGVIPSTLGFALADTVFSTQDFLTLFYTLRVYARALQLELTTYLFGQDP
The target in series [3] is T1, Sigma intracellular receptor 2 (Rattus norvegicus, UniProt Q5U3Y7).
T1 sequence (Q5U3Y7 whole entry): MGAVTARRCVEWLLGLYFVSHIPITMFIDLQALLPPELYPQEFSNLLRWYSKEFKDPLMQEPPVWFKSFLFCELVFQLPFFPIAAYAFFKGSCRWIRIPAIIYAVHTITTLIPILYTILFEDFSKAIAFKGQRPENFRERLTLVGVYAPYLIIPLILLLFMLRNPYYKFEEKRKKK
Description: Displacement of [3H]-di-o-tolylguanidine from sigma2 receptor in rat liver membranes incubated for 120 mins by scintillation counting method. In kind it is cell membranes.

In series [4] the target is T2, Mu-type opioid receptor (Homo sapiens, UniProt P35372). Kind of series: Displacement of [3H]DAMGO from human MOR expressed in CHO-K1 cells membranes after 60 mins by micro beta scintillation counting method. In kind it is cell membranes. In a few lines:
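Human MOR in CHO-K1 membranes (20 µg) with 1 nM [3H]DAMGO in 50 mM Tris-HCl, 5 mM MgCl2, pH 7.4, 27 °C for 60 min. Test compound at five concentrations; 10 µM naloxone defines nonspecific binding. Filtered, washed thrice with ice-cold 10 mM Tris-HCl, counted by liquid scintillation.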

In series [5] the target is Kappa-type opioid receptor (Homo sapiens, UniProt P41145). Description: Inhibition of KOR (unknown origin).
Sequence of Kappa-type opioid receptor (P41145 whole entry): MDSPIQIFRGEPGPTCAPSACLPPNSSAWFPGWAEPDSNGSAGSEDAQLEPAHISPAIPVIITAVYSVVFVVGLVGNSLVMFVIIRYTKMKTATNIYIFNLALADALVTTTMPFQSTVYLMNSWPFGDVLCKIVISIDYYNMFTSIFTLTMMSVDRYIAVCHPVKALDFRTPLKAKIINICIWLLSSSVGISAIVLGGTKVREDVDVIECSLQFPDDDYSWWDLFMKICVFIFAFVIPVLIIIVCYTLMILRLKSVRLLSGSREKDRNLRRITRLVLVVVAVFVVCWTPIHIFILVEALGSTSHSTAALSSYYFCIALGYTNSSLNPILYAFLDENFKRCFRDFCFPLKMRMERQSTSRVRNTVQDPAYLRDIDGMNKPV
Series [6] deals with T2, Mu-type opioid receptor. Description: Agonist activity at MOR (unknown origin) by cAMP assay. In kind it is functional. In general terms: Changes in cAMP serve as a functional read-out for many G protein-coupled receptors.
Series [7] has as its target Sodium-dependent serotonin transporter (Homo sapiens) (UniProt P31645). Description: Displacement of [3H]imipramine from human serotonin transporter at 1 uM after 30 mins by scintillation counting method relative to control. Summed up: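 Human SERT-enriched membranes (3.5 μg) incubated 30 min at 27 °C with 3 nM [3H]imipramine in Tris-HCl/120 mM NaCl/5 mM KCl pH 7.4, 0.1% DMSO; 200 μM imipramine for nonspecific binding. Compound at 1 μM; displacement after filtration.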

For series [8], the target named is 5-hydroxytryptamine receptor 1A (Homo sapiens) (UniProt P08908). Description: Displacement of [3H]8-OH-DPAT from human 5HT1A receptor at 1 uM incubated for 2 hrs scintillation counting method relative to control. In a few lines: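 Human 5-HT1A-enriched membranes (10 μg), 2 nM [3H]-8-OH-DPAT, 50 mM Tris-HCl/5 mM MgCl2 pH 7.4, 0.1% DMSO final, 2 h at 37 °C; 10 μM 5-HT for nonspecific binding. Compound at 1 μM; radioligand displacement read after GF/C filtration.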
Sequence of 5-hydroxytryptamine receptor 1A (Homo sapiens) (P08908 whole entry): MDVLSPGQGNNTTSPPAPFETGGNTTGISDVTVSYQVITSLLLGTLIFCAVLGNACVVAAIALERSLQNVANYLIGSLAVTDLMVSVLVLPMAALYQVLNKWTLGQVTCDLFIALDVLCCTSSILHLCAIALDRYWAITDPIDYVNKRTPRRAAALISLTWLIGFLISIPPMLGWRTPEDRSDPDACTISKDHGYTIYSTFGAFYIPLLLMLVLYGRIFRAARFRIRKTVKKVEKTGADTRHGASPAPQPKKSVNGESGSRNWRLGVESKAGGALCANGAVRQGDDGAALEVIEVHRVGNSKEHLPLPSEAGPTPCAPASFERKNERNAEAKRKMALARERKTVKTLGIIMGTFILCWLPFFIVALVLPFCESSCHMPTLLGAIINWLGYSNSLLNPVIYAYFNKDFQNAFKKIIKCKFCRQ

Series [9] addresses Alpha-1A adrenergic receptor (Homo sapiens) (UniProt P35348). Kind of series: Displacement of [3H]prazosin from human adrenergic alpha1A receptor at 1 uM after 90 mins by scintillation counting method relative to control. In a few lines: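 α1A adrenoceptor-enriched human membranes (10 µg), 0.2 nM [3H]prazosin in 50 mM HEPES, 5 mM MgCl2, 1 mM CaCl2, 0.2% BSA, pH 7.4; 90 min at 25 °C; 1 µM prazosin for nonspecific binding. Compound tested at 1 µM; bound ligand collected by filtration.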

In series [10] the target is Histamine H1 receptor (Homo sapiens) (UniProt P35367). Kind of series: Displacement of [3H]pyrilamine from human recombinant histamine H1 receptor at 1 uM after 90 mins by scintillation counting method relative to control. In a few lines: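 Human H1 receptor-enriched membranes (25 μg) with 2.4 nM [3H]pyrilamine in Na+/K+ phosphate buffer pH 7.4, 0.1% DMSO, 90 min, 25 °C; 10 μM triprolidine for nonspecific binding. Single 1 μM test concentration; filtration-based readout of displacement.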
Sequence of Histamine H1 receptor (Homo sapiens) (P35367 whole entry): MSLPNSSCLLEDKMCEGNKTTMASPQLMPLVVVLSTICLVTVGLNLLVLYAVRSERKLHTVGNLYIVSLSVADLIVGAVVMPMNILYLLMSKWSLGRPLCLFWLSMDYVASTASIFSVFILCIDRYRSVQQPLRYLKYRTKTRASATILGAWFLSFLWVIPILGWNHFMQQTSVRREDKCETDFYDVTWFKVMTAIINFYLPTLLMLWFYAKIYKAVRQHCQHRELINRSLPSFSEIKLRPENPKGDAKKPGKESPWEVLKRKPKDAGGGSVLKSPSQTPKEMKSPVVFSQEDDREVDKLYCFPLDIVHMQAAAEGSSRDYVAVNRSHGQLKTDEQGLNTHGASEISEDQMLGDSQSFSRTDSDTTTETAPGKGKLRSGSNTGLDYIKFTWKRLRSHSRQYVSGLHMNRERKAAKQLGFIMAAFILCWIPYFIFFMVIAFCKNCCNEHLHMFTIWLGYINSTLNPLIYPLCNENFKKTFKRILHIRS

A short description of series [11]: Drug metabolism in human liver microsomes at 1 uM incubated for 1 hr in presence of NADPH by UPLC-MS analysis. As to conditions: read-out: Drug metabolism. The format is ADME, Microsome. In a few lines:
(§1)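 Liver microsomes, compound 1 µM, 37 °C for 1 h in 50 mM Na/K phosphate pH 7.4, 3 mM MgCl2, NADPH-regenerating system, CYP 0.3 nmol/mL. Aliquots at 0, 10, 20, 40, 60 min quenched with cold acetonitrile, supernatants by UPLC-MS/MS; % parent remaining at end reported. Terfenadine as positive control.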
In general terms: Liver microsomes are a subcellular fraction often used to study metabolism.

The nature of series [12]: Drug metabolism in mouse liver microsomes at 1 uM incubated for 1 hr in presence of NADPH by UPLC-MS analysis. In kind it is ADME, Microsome. As to conditions: read-out: Drug metabolism. In a few lines:
as §1

Series [13] is described as follows: Drug metabolism in rat liver microsomes at 1 uM incubated for 1 hr in presence of NADPH by UPLC-MS analysis. Conditions: read-out: Drug metabolism. In kind it is ADME, Microsome. Summed up: as §1
Another series concerns the target CYP2D6 (Homo sapiens, UniProt P10635). Kind of series: Inhibition of recombinant human CYP2D6 at 1 uM by fluorescence probe substrate-based flurometric analysis. In kind it is ADME.
In series [14] the test system is Mus musculus. Description: Antiallodynic activity in CD-1 mouse model of capsaicin-induced mechanical allodynia assessed as increase in paw withdrawal threshold at 8 mg/kg, sc administered 30 mins before capsaicin addition and measured after 15 mins by von-Frey test. The format is functional, organism-based. In a few lines:
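Female CD-1 mice given compound or HPMC vehicle sc 30 min before intraplantar capsaicin (1 µg in 20 µL, 1% DMSO). 15 min later, electronic von Frey punctate stimulus (0.5 g) at least 5 mm from injection site; paw withdrawal latency, three trials 30 s apart, 50 s cutoff. % antiallodynic effect = [(LTD−LTS)/(CT−LTS)]×100; 6-8 mice per group, ANOVA with Bonferroni.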

The subject of series [15] is Mus musculus. Description: Antiallodynic activity in CD-1 mouse model of capsaicin-induced mechanical allodynia assessed as increase in paw withdrawal threshold at 16 mg/kg, sc administered 30 mins before capsaicin addition and measured after 15 mins in presence of sigma1 receptor agonist PRE-084 by von-Frey test. The format is functional, organism-based. Summed up:
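Female CD-1 mice pretreated sc with σ1 agonist PRE-084 (32 mg/kg) 5 min before sc test compound; 30 min later capsaicin 1 µg intraplantar. After 15 min, 0.5 g electronic von Frey stimulus on secondary hyperalgesia area; withdrawal latency averaged over three trials, 50 s cutoff. Effect as % antiallodynia versus HPMC-treated; 6-8 animals, one-way ANOVA plus Bonferroni.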

Another series relates to HepG2. Description: Cytotoxicity against human HepG2 assessed as reduction in cell viability at 1 to 100 uM after 20 hrs by neutral red uptake assay. As to conditions: hepg2, 20 h. The format is cell-based. In a few lines: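 HepG2 seeded 3 x 10^4/well, 24 h, then 20 h serum-free exposure at 1, 10 or 100 µM. Neutral red 50 µg/mL for 3 h, washed, dye extracted with 50% ethanol/1% acetic acid, OD 550 nm. IC50 assigned as lowest concentration reaching ≥50% cytotoxicity against untreated cells; n = 4 (duplicate, two assays).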

The nature of series [16]: Stability of compound in phosphate buffer at pH 7.4 after 24 hrs by HPLC analysis. The format is physicochemical. As to conditions: pH 7.4, 24 h. Summed up:
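Compound (25 μL of 10 mM DMSO stock) added to 1 mL aqueous buffered solution, pH 2 or pH 7.4, stirred 24 h at room temperature, analyzed by HPLC-MS; deemed stable if peak area remained 95–105%.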

Activity calls are given as the source filed them.

The record followed here is ChEMBL document CHEMBL4393719, “Tetrahydro-3-benzazepines with fluorinated side chains as NMDA and σ1 receptor antagonists: Synthesis, receptor affinity, selectivity and antiallodynic activity” (Eur J Med Chem, 2019).

T2 sequence (P35372 whole entry): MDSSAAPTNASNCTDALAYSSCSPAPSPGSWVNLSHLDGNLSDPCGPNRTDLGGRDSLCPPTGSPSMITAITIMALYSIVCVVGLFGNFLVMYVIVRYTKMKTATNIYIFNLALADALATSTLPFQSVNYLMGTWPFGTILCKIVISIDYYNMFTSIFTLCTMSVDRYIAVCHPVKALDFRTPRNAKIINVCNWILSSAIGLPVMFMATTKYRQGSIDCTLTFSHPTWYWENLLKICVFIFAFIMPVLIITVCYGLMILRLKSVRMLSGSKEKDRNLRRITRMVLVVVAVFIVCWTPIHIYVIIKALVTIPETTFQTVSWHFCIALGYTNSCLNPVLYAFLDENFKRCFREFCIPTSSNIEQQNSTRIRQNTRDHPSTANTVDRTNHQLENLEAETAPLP
Sequence of Sodium-dependent serotonin transporter (Homo sapiens) (P31645 whole entry, looked up): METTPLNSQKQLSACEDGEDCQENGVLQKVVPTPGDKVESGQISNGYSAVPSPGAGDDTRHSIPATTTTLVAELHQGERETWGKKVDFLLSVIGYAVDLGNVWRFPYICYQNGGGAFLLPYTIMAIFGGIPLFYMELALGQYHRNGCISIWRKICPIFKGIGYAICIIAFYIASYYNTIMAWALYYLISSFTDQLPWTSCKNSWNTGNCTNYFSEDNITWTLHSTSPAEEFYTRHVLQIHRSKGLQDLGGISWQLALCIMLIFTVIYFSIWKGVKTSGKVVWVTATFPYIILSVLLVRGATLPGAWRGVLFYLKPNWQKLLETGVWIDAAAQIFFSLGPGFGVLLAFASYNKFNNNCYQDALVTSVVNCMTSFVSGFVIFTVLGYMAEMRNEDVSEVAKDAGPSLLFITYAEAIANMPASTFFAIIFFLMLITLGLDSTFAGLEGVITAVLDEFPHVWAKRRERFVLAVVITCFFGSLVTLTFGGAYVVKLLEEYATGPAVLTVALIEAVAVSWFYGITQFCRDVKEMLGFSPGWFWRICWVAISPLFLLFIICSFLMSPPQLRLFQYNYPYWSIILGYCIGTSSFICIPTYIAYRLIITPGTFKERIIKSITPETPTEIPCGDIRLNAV
Sequence of Alpha-1A adrenergic receptor (Homo sapiens) (P35348 whole entry): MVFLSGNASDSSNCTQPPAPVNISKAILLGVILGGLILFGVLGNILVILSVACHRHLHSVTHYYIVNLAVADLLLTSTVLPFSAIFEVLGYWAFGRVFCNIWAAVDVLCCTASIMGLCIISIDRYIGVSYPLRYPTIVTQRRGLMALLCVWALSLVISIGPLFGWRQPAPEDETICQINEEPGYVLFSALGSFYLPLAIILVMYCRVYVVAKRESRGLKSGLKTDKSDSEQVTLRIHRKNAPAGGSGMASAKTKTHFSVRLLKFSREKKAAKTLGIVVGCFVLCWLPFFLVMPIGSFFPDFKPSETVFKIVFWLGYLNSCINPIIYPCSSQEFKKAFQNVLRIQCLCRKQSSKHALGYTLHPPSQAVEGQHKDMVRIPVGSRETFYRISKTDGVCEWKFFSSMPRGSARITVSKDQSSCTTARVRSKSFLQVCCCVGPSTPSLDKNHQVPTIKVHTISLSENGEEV
Sequence of CYP2D6 (P10635 whole entry): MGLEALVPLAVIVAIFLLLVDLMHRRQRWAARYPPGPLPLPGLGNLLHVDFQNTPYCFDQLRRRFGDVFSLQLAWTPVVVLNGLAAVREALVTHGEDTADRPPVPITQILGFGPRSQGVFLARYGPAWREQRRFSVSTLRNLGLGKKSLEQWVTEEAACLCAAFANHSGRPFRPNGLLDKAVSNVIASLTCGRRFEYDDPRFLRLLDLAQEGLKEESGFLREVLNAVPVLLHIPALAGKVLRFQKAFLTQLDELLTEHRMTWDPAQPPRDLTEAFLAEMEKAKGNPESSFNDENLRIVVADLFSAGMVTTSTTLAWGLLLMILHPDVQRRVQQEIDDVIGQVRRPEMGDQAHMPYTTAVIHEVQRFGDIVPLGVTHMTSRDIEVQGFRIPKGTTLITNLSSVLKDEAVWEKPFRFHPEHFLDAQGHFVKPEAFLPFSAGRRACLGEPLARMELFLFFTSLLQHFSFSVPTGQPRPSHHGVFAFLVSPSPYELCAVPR

As usually defined, the Ki is the equilibrium dissociation constant of an inhibitor or competing ligand from its target. Low values mean a stronger hold on the target, high ones a looser hold on the target. As usually defined, the EC50 is the concentration that produces a half-maximal response. Low values mean a more potent agent, high ones a less potent agent. Broadly, the inhibition is how much of the control response was suppressed. In the case of `COc1ccc2c(c1)CCN(CCC(F)Cc1ccccc1)CC2` (stereo not drawn), the Ki is 0.12 µM in series [1]; 0.0066 µM in series [2]; 0.115 µM in series [3]; over 1 µM on Mu-type opioid receptor [4]; over 1 µM in series [5]. At Mu-type opioid receptor [6], this compound came in with an EC50 of over 10 µM. In addition, the inhibition was under 50% in [7], 70% in series [8], under 50% in series [9] and under 50% in series [10]. In addition, the metabolised at 1 h, 1 µM in series [11], in series [12] and in series [13] was 100% each time. In addition, the inhibition at 1 µM at CYP2D6 was determined as 55%. Also, in the series on Mus musculus [14], the result was Active. Further, the result in the series on Mus musculus [15] was inactive. Also, the Activity entry in the series with HepG2 is listed as “Toxic”. In series [16], the Stability entry is “Stable”.
